Key:
[1] = biological target: T1, Phosphorylase b kinase gamma catalytic chain, liver/testis isoform (Homo sapiens, UniProt P15735); test: Inhibition of PhKgamma2 (unknown origin)
T1 sequence (P15735 whole entry): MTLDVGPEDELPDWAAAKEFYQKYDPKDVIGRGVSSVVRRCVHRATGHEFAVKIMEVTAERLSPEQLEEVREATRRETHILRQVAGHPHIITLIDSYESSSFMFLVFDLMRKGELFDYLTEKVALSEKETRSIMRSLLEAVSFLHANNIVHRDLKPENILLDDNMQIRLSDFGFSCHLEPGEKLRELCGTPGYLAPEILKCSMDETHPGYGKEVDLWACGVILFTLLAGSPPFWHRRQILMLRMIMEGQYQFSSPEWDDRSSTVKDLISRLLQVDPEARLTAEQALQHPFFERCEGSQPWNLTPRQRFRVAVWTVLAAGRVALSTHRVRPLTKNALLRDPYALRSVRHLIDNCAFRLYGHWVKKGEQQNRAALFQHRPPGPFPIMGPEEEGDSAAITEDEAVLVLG
In short: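 Kinase panel: 200 kinases were first screened at 1 μM inhibitor for percent inhibition. Those above 50% inhibition were then titrated for IC50. MgATP was fixed at the Km(app) determined for each enzyme.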

[2] = Inhibition of IL-6 production in LPS induced human Whole blood cell preincubated with compound for 1 hr followed by LPS induction and measured after 16 hrs; format: functional, cell-based
In short: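 Human whole blood was stimulated ex vivo with LPS 100 ng/ml. Plasma cytokines were read by MSD 4-plex: TNFα at 4 h; IL-1β, IL-6 and IL-8 at 16 h. Data are means ±S.E.M. of two independent experiments in duplicate, three donors. IC50 by 4-parameter nonlinear regression.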

[3] = Tmax in Sprague-Dawley rat measured upto 24 hrs by […] analysis; format: ADME; settings: in vivo
In short: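 Male Sprague-Dawley rats (275-300 g), carotid-catheterized and acclimated overnight. Dosing was i.v. at 1 mpk (n=2) in 70% saline/20% PEG-400/10% ethanol, or oral at 3 mpk (n=3) as a suspension in 0.5% HPMC/Tween. Plasma drug was measured by LC-MS/MS. Cmax and Tmax were read from individual profiles. t½ came from the terminal log-linear slope and AUC by the linear trapezoidal rule. CL = dose/AUC0-∞, Vdss = CL×MRT, F = dose-normalized AUC po/iv.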

Cc1ccc(-c2ccc3c(ccc4sc5c(c43)NC[C@@H](C)NC5=O)n2)cn1
IC50 [1]: 0.528 µM
IC50 [2]: 10.3 µM
Tmax [3]: 10.2 min
